Experimental data taken from ChEMBL document CHEMBL1641579, “Synthesis and biological evaluation of 7-substituted-1-(3-bromophenylamino)isoquinoline-4-carbonitriles as inhibitors of myosin light chain kinase and epidermal growth factor receptor” (Bioorg Med Chem, 2011).
One block for each compound: values may come before it. Calls of active or inactive are those of the source. No cut-off for these calls is given here.

Key:
[1] = test system: NCI-H522; assay: Growth inhibition of human NCI-H522 cells assessed as ATP level after 96 hrs by CellTiter-Glo assay; format: functional; conditions: NCI-H522, 96 h
[2] = test system: HOP-62; assay: Growth inhibition of human HOP62 cells assessed as ATP level after 96 hrs by CellTiter-Glo assay; format: functional; conditions: HOP-62, 96 h
In short: (§1)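 NSCLC lines maintained as in earlier work and authenticated by mutational analysis and SNP arrays. Cells were plated in 384-well format and allowed 24 h before compound addition as 10 threefold serial dilutions (DMSO stocks). After 96 h, viability was read as cellular ATP by CellTiter-Glo. GI50 was fitted with an R package.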

[3] = Growth inhibition of human HCC2450 cells assessed as ATP level after 96 hrs by CellTiter-Glo assay; format: functional; in short: as §1
[4] = test system: NCI-H596; assay: Growth inhibition of human NCI-H596 cells assessed as ATP level after 96 hrs by CellTiter-Glo assay; format: functional; conditions: NCI-H596, 96 h
[5] = Growth inhibition of human HCC2429 cells assessed as ATP level after 96 hrs by CellTiter-Glo assay; format: functional; conditions: HCC2429, 96 h; in short: as §1
[6] = test system: NCI-H520; assay: Growth inhibition of human NCI-H520 cells assessed as ATP level after 96 hrs by CellTiter-Glo assay; format: functional; conditions: NCI-H520, 96 h
[7] = test system: NCI-H322M; assay: Growth inhibition of human NCI-H322M cells assessed as ATP level after 96 hrs by CellTiter-Glo assay; format: functional
[8] = Growth inhibition of human NCI-H2110 cells assessed as ATP level after 96 hrs by CellTiter-Glo assay; format: functional; conditions: NCI-H2110, 96 h
[9] = Growth inhibition of human HCC15 cells assessed as ATP level after 96 hrs by CellTiter-Glo assay; format: functional; conditions: HCC15, 96 h; in short: as §1
[10] = Growth inhibition of human COLO699 cells assessed as ATP level after 96 hrs by CellTiter-Glo assay; format: functional; conditions: COLO 699, 96 h; in short: as §1
[11] = test system: NCI-H1666; assay: Growth inhibition of human NCI-H1666 cells assessed as ATP level after 96 hrs by CellTiter-Glo assay; format: functional; conditions: NCI-H1666, 96 h; in short: as §1
[12] = test system: NCI-H647; assay: Growth inhibition of human NCI-H647 cells assessed as ATP level after 96 hrs by CellTiter-Glo assay; format: functional; conditions: NCI-H647, 96 h
[13] = Growth inhibition of human H3255 cells assessed as ATP level after 96 hrs by CellTiter-Glo assay; format: functional; conditions: NCI-H3255, 96 h; in short: as §1
[14] = Growth inhibition of human NCI-H2172 cells assessed as ATP level after 96 hrs by CellTiter-Glo assay; format: functional; conditions: NCI-H2172, 96 h
[15] = Growth inhibition of human NCI-H3122 cells assessed as ATP level after 96 hrs by CellTiter-Glo assay; format: functional; conditions: NCI-H3122, 96 h
[16] = test system: NCI-H2347; assay: Growth inhibition of human NCI-H2347 cells assessed as ATP level after 96 hrs by CellTiter-Glo assay; format: functional; conditions: NCI-H2347, 96 h
[17] = test system: NCI-H1734; assay: Growth inhibition of human NCI-H1734 cells assessed as ATP level after 96 hrs by CellTiter-Glo assay; format: functional; conditions: NCI-H1734, 96 h; in short: as §1
[18] = Growth inhibition of human NCI-H1944 cells assessed as ATP level after 96 hrs by CellTiter-Glo assay; format: functional; conditions: NCI-H1944, 96 h
In short: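 Human NSCLC cells, maintained as described previously and authenticated by mutational analysis and SNP arrays, were plated and incubated 24 h. Compounds were dissolved in DMSO and added as 10 threefold serial dilutions. Viability was read after 96 h as cellular ATP content by luminescence, and half-maximal inhibitory concentrations were fitted to give GI50.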

[19] = Growth inhibition of human HCC1833 cells assessed as ATP level after 96 hrs by CellTiter-Glo assay; format: functional; in short: as §1
[20] = test system: PC-9; assay: Growth inhibition of human PC9 cells assessed as ATP level after 96 hrs by CellTiter-Glo assay; format: functional; conditions: PC-9, 96 h
[21] = Growth inhibition of human HCC1359 cells assessed as ATP level after 96 hrs by CellTiter-Glo assay; format: functional; in short: as §1
[22] = test system: A549; assay: Growth inhibition of human A549 cells assessed as ATP level after 96 hrs by CellTiter-Glo assay; format: functional; conditions: A549, 96 h; in short: as §1
[23] = Growth inhibition of human HCC827 cells assessed as ATP level after 96 hrs by CellTiter-Glo assay; format: functional; conditions: HCC827, 96 h; in short: as §1
[24] = Growth inhibition of human H23 cells assessed as ATP level after 96 hrs by CellTiter-Glo assay; format: functional; conditions: NCI-H23, 96 h; in short: as §1
[25] = test system: DV-90; assay: Growth inhibition of human DV90 cells assessed as ATP level after 96 hrs by CellTiter-Glo assay; format: functional; conditions: DV-90, 96 h; in short: as §1
[26] = Growth inhibition of human NCI-H1568 cells assessed as ATP level after 96 hrs by CellTiter-Glo assay; format: functional; conditions: NCI-H1568, 96 h; in short: as §1
[27] = Growth inhibition of human NCI-H322 cells assessed as ATP level after 96 hrs by CellTiter-Glo assay; format: functional; conditions: NCI-H322, 96 h
[28] = test system: EKVX; assay: Growth inhibition of human EKVX cells assessed as ATP level after 96 hrs by CellTiter-Glo assay; format: functional; in short: as §1
[29] = test system: Epidermal growth factor receptor (Homo sapiens), P00533 [T790M]; assay: Inhibition of EGFR T790M mutant activation expressed in human drug-resistant H1975 cells; format: cell-based
Chain of Epidermal growth factor receptor (Homo sapiens), P00533 [T790M] (P00533 whole entry T790M): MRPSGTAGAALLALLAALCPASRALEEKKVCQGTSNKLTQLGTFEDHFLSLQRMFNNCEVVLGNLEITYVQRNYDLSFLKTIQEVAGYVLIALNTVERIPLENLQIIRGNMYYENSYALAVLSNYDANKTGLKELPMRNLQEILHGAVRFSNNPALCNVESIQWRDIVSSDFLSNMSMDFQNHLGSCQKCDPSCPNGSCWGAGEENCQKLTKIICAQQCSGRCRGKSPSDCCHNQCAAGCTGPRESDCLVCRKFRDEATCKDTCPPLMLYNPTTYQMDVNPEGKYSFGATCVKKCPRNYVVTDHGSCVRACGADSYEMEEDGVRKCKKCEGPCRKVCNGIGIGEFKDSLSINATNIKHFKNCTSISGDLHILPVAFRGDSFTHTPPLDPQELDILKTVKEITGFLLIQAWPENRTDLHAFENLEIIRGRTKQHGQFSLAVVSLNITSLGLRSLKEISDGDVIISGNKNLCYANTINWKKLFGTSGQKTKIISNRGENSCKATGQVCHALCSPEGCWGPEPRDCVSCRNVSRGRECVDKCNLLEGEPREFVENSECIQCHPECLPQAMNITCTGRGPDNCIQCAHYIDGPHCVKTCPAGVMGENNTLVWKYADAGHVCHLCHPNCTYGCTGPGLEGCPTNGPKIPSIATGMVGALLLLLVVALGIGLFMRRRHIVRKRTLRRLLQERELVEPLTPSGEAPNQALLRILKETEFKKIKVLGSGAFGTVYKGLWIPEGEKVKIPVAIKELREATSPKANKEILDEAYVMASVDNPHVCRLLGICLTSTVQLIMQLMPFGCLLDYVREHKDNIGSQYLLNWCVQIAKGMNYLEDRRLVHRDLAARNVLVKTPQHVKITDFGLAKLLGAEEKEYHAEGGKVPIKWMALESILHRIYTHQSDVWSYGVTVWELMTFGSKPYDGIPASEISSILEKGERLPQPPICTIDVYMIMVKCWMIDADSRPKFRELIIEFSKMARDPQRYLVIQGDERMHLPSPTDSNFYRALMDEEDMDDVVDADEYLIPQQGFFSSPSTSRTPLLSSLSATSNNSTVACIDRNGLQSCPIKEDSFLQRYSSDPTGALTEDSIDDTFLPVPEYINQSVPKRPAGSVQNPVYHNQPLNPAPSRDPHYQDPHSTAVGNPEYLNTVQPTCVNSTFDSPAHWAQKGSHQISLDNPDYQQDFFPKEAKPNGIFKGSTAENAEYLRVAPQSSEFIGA

[30] = Growth inhibition of human NCI-H1781 cells assessed as ATP level after 96 hrs by CellTiter-Glo assay; format: functional; conditions: NCI-H1781, 96 h; in short: as §1
[31] = test system: NCI-H1755; assay: Growth inhibition of human NCI-H1755 cells assessed as ATP level after 96 hrs by CellTiter-Glo assay; format: functional; conditions: NCI-H1755, 96 h; in short: as §1
[32] = test system: NCI-H1838; assay: Growth inhibition of human NCI-H1838 cells assessed as ATP level after 96 hrs by CellTiter-Glo assay; format: functional; conditions: NCI-H1838, 96 h
In short: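 NSCLC lines maintained as previously described, authenticated by mutational analysis and SNP arrays. Cells seeded and incubated 24 h, then given compound (DMSO stocks) as 10 threefold serial dilutions. Viability read after 96 h as cellular ATP content (CellTiter-Glo). GI50 derived by curve fitting of half-maximal inhibition.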

[33] = test system: NCI-H2087; assay: Growth inhibition of human NCI-H2087 cells assessed as ATP level after 96 hrs by CellTiter-Glo assay; format: functional; conditions: NCI-H2087, 96 h
[34] = target: Myosin light chain kinase, smooth muscle (Homo sapiens, UniProt Q15746); assay: Competitive inhibition of MLCK by Lineweaver-Burk plot analysis
Chain of Myosin light chain kinase, smooth muscle (Q15746 whole entry): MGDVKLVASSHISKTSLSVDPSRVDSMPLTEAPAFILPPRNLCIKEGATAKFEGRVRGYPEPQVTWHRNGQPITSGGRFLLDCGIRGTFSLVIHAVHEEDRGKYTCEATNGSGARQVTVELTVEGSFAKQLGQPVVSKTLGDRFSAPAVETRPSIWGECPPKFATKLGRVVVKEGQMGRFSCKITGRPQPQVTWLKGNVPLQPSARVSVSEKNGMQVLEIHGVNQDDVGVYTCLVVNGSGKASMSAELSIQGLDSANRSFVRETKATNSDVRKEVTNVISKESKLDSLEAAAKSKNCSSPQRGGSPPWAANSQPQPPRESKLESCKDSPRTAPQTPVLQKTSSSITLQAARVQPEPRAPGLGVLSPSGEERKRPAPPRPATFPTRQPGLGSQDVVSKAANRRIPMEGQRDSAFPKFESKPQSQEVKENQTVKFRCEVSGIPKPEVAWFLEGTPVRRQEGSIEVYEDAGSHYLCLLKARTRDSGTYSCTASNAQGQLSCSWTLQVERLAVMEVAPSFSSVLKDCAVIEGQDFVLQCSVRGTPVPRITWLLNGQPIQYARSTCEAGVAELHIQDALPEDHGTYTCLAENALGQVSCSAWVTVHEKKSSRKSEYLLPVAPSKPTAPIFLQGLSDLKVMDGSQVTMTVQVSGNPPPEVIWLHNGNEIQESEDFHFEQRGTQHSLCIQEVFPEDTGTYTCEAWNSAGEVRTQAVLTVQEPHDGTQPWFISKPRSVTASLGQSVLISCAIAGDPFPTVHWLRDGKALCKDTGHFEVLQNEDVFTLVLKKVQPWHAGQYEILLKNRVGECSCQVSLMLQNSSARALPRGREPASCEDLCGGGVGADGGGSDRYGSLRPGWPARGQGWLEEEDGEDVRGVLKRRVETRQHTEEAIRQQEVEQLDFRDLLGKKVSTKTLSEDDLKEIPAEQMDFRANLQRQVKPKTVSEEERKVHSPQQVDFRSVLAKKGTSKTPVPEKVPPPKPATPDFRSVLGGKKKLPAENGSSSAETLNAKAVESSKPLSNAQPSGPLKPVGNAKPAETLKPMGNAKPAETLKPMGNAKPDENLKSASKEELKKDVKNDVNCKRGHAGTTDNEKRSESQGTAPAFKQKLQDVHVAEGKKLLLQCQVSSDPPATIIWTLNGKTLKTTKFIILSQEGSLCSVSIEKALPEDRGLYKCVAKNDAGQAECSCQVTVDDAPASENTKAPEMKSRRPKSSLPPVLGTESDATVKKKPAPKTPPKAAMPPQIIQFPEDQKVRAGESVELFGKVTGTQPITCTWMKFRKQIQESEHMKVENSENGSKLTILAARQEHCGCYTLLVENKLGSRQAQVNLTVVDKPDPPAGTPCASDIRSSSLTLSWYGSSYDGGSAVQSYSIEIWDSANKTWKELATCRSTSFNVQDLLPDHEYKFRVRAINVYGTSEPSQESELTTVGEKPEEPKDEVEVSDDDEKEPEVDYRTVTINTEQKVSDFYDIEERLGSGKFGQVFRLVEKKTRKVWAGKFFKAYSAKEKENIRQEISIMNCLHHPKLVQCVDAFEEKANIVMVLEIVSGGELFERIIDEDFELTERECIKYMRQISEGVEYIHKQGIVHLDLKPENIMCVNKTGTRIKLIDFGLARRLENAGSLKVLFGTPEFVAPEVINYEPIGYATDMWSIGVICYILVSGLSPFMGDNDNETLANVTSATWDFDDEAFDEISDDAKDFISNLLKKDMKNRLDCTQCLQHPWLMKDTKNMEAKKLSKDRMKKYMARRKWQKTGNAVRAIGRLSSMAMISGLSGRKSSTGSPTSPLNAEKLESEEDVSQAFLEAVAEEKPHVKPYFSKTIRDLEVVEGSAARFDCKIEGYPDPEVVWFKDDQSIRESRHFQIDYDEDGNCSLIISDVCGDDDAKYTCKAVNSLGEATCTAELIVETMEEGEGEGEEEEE
In short: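 Double-reciprocal (1/V vs 1/[ATP]) kinetics using the HTRF phosphorylation read-out with Ca2+/calmodulin. Conditions: 375 nM STK1 peptide substrate, ATP at 80, 110 and 140 µM, inhibitor at 0, 1, 5 and 10 µM. Reaction velocities plotted to determine the mode of inhibition.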

GI50 [1]: 17.2 µM
GI50 [4]: 19.5 µM
GI50 [6]: 16 µM
GI50 [7]: 21.4 µM
GI50 [11]: 28.8 µM
GI50 [12]: 26.3 µM
GI50 [16]: 22.9 µM
GI50 [17]: 24.3 µM
GI50 [20]: 4.68 µM
GI50 [22]: 40 µM
inhibition [29]: Active
GI50 [31]: 9.89 µM
GI50 [32]: 18.2 µM
GI50 [33]: 17 µM
SMILES: CN(C)C/C=C/C(=O)Nc1ccc2c(C#N)cnc(Nc3cccc(Br)c3)c2c1
GI50 [2]: 26.9 µM
GI50 [3]: 22.9 µM
GI50 [5]: 19.5 µM
GI50 [8]: 13.2 µM
GI50 [9]: 19.3 µM
GI50 [10]: 15.3 µM
GI50 [13]: 4.32 µM
GI50 [14]: 17.4 µM
GI50 [15]: 16.6 µM
GI50 [18]: 33.9 µM
GI50 [19]: 16.8 µM
GI50 [21]: 18.6 µM
GI50 [23]: 14.3 µM
GI50 [24]: 29.9 µM
GI50 [25]: 18.4 µM
GI50 [26]: 30.9 µM
GI50 [27]: 24.8 µM
GI50 [28]: 14.5 µM
GI50 [30]: 10.1 µM

inhibition [34]: Active
SMILES: CN1CCN(CCC(=O)Nc2ccc3c(C#N)cnc(Nc4cccc(Br)c4)c3c2)CC1
